Data reported in paper PMC3401475 (Nucleic Acids Research, 2012).

Assays:
(CUG)10 RNA = assay: SPR binding to
Procedure, shortened: (§1)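 Streptavidin coupled to both flow cells of a CM5 dextran chip after EDC/NHS activation. 5'-Biotin RNA captured at 200–1000 RU; reference cell biotin-blocked. Compound concentrations flowed in HBS-N (0.01 M HEPES, 0.15 M NaCl, pH 7.4) […]. Dissociation ≥200 s, then 0.5 or 1 M NaCl regeneration. Duplicate injections, buffer-blank subtracted. Global 1:1 Langmuir fit. KD averaged over two chips with different RNA densities. t1/2 = ln2/koff.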

human fibroblast cells = assay: MTT cell viability, human fibroblasts; assay type: cell-based; conditions: at concentrations up to 500 µM
[1] = Relative fluorescence quantum yield; assay type: physicochemical; conditions: in methanol, excitation 362 nm
(CCUG)10 RNA = assay: SPR binding to
Procedure, shortened: as §1

C2C12 mouse myoblasts = assay: MTT cell toxicity, mouse myoblasts; assay type: cell-based; conditions: 48 h, all concentrations tested
Procedure, shortened: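 C2C12 myoblasts in DMEM (10% FBS, 1% penicillin–streptomycin) grown to ~80% confluence at 37°C under CO2. Compound at varying concentrations (up to 1 mM), 48 h, 37°C. MTT in medium added for 4 h at 37°C, then isopropanol solubilisation; absorbance read at 600 nm.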

CCc1nc2cc3ccccc3cc2cc1C(=O)O [Compound 2, ethylbenzo[g]quinoline carboxylic acid]
Apparent KD ((CUG)10 RNA; (CUG)10, HBS-N pH 7.4, average of two titrations): complete lack of binding | toxicity by MTT assay (human fibroblast cells): no toxicity | fluorescence quantum yield relative to quinine sulfate [1]: 0.64

NC[C@@H]1O[C@H](O[C@H]2[C@@H](O)[C@H](O[C@@H]3[C@@H](O)[C@H](N)C[C@H](N)[C@H]3O[C@H]3O[C@H](CN)[C@@H](O)[C@H](O)[C@H]3N)O[C@@H]2CO)[C@H](N)[C@@H](O)[C@@H]1O [Neomycin, Neomycin B]
Residence time t1/2 ((CUG)10 RNA; (CUG)10, t1/2 = ln2/kd): 14 s | Kd ((CUG)10 RNA; read-out: Apparent KD, (CUG)10, HBS-N pH 7.4, average of two titrations): 0.409 µM | Residence time t1/2 ((CCUG)10 RNA; (CCUG)10, t1/2 = ln2/kd): 4 s | Kd ((CCUG)10 RNA; read-out: Apparent KD, (CCUG)10, HBS-N pH 7.4, average of two titrations): 1.96 µM

CO[C@@]12[C@H](COC(N)=O)C3=C(C(=O)C(C)=C(N)C3=O)N1C[C@@H]1N[C@@H]12 [mitomycin C]
toxicity by MTT assay (C2C12 mouse myoblasts): significant toxicity
